The target of data set [1] is T1, Neuropeptide Y receptor type 1 (Homo sapiens) (UniProt P25929).
T1 sequence (whole entry): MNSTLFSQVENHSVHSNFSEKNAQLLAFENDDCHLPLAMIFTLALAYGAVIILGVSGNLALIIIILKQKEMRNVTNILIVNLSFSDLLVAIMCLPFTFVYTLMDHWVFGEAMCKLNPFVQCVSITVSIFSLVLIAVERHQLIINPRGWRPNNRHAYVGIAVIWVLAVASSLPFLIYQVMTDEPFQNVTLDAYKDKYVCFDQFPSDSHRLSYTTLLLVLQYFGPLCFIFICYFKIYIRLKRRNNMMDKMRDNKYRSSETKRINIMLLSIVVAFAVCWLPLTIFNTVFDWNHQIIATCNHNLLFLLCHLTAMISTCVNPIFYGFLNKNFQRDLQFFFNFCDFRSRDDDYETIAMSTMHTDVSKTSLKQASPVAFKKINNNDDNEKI
As to the kind of experiment: Antagonist activity at Y1R in human MCF-7 cells at 80 nM after 23 mins by fluorescence confocal microscopy. Type of data set: functional, cell-based. The settings on record: MCF7. An outline of the steps:
(§1)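 MCF-7-Y1 cells (MCF-7 subclone with 2–3-fold higher Y1R expression) pretreated 48 or 72 h with 1 nM 17β-estradiol; live-cell confocal imaging of fluorescent ligand (50–80 nM) after 5–23 min at rt in Leibovitz L15; non-specific binding with excess BIBP 3226 (5 µM or 80–125-fold); autofluorescence control.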

The target of data set [2] is T2, Neuropeptide Y receptor type 1 (Homo sapiens, UniProt P25929).
T2 sequence (P25929 whole entry): T1 sequence (whole entry)
As to the kind of experiment: Displacement of [3H]-UR-MK114 from Y1R in human SK-N-MC cells. Type of data set: cell-based.

Data set [3] deals with T1, Neuropeptide Y receptor type 1 (Homo sapiens). The data set can be described thus: Antagonist activity at Y1R in human HEL cells assessed as inhibition of pNPY induced [Ca2+] mobilisation. Format: functional, cell-based.
Data set [4] in a line: Chemical stability of the compound in DMSO at below 0 degC. Format: physicochemical.
A short description of data set [5]: Chemical stability in aqueous buffer assessed as compound decomposition after 90 mins at pH 7 by HPCL. Format: physicochemical. The settings on record: read-out: Activity. The essentials: (§2)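 Compound at 50 µM final (from 1 mM DMSO stock) in PBS pH 7.0, 20 °C; aliquots at 20 and 90 min diluted with acetonitrile/H2O/1% TFA, analysed by RP-HPLC (220 nm); release of parent argininamide quantified against a five-point calibration curve (0.3–25 µM).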

The nature of data set [6]: Chemical stability in aqueous buffer assessed as compound decomposition after 20 mins at pH 7 by HPCL. Format: physicochemical. The settings on record: read-out: Activity. An outline of the steps: as §2
Data set [7] has as its target T2, Neuropeptide Y receptor type 1. As to the kind of experiment: Binding affinity at Y1R in human MCF-7 cells by flow cytometry. Format: cell-based, MCF7. An outline of the steps: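 MCF-7-Y1 cells given 1 nM 17β-estradiol 3 days beforehand, trypsinised, suspended at 0.5–1 × 10^6 cells/mL in HEPES-buffered saline, 1% DMSO; saturation with fluorescent ligand 1–50 nM (non-specific: 200-fold BIBP 3226) or competition against 10 nM labelled ligand (0.03–3000 nM competitor); 15 min dark, rt; 635 nm excitation, FL-4 readout, 20,000 gated events.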

In data set [8] the target is T3, Neuropeptide Y receptor type 5 (Homo sapiens, UniProt Q15761).
T3 sequence (Q15761 whole entry): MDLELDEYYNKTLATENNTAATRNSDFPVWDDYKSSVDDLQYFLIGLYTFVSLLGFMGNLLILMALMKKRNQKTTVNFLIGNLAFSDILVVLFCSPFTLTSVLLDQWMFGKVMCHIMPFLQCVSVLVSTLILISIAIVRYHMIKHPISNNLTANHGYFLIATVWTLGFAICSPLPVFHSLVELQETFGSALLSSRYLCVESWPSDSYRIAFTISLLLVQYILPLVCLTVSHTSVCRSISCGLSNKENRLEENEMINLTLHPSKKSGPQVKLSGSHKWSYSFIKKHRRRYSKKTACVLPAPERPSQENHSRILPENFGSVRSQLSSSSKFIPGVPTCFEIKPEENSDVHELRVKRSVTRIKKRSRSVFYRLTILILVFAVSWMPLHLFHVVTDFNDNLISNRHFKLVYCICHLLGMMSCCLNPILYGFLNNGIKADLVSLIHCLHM
As to the kind of experiment: Displacement of Dy-635-pNPY from human Y5R expressed in HEC-1B cells by flow cytometry.

Data set [9] addresses T1, Neuropeptide Y receptor type 1 (Homo sapiens). As to the kind of experiment: Antagonist activity at Y1R in human MCF-7 cells at 50 nM after 12 to 15 mins by fluorescence confocal microscopy. The following applies: MCF7. Type of data set: functional, cell-based. An outline of the steps: as §1
Data set [10] concerns the target T2, Neuropeptide Y receptor type 1. The data set can be described thus: Displacement of [3H]-UR-MK114 from Y1R in human SK-N-MC cells by radioligand competition binding.
The target in data set [11] is T4, Neuropeptide Y receptor type 2 (Homo sapiens, UniProt P49146).
T4 sequence (P49146 whole entry): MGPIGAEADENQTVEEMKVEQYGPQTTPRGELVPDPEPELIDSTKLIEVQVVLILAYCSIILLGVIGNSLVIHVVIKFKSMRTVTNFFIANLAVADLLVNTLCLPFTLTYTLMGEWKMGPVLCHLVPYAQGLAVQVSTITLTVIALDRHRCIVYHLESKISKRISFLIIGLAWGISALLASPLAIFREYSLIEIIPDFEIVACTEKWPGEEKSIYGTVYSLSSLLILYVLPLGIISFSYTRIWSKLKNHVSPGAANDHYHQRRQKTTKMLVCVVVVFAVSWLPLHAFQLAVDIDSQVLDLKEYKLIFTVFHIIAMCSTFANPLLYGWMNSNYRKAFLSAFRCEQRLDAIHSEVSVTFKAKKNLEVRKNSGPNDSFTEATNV
As to the kind of experiment: Displacement of Dy-635-pNPY from human Y2R expressed in CHO cells by flow cytometry. Format: cell-based. The essentials: (§3)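 Flow cytometric displacement of labelled peptides: Cy5-[K4]-hPP on CHO-Y4 cells; Dy-635-pNPY or Cy5-pNPY on CHO-Y2 and HEC-1B-Y5 cells. Test ligands only at 1 and 10 µM or at 0.3 and 1 µM; for the red-excitable ligand, its own fluorescence without peptide was subtracted.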

The target of data set [12] is Neuropeptide Y receptor type 4 (Homo sapiens, UniProt P50391). The data set can be described thus: Displacement of Cy5-[K4]-hpp from human Y4R expressed in CHO cells by flow cytometry. Format: cell-based. An outline of the steps: as §3

Calls of active or inactive are those of the source. The rule behind the calls is not given here.

Sequence of Neuropeptide Y receptor type 4 (P50391 whole entry): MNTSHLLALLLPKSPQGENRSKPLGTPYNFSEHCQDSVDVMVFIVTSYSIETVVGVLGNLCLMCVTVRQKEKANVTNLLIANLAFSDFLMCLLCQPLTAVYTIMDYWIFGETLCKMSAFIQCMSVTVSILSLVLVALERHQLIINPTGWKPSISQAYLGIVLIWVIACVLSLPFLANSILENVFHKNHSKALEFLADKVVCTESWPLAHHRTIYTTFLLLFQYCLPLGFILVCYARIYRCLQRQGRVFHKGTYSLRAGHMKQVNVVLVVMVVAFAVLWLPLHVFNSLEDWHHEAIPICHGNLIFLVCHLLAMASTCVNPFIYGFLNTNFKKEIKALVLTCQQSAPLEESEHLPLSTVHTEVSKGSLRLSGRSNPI

With `Cc1cc(/C=C/c2cc3c4c(c2)CCCN4CCC3)cc(C)[n+]1CCN(CCNC(=O)CCCNC(=O)CCCC(=O)/N=C(\N)NCCC[C@@H](NC(=O)C(c1ccccc1)c1ccccc1)C(=O)NCc1ccc(O)cc1)CCNC(=O)CCCNC(=O)CCCC(=O)/N=C(\N)NCCC[C@@H](NC(=O)C(c1ccccc1)c1ccccc1)C(=O)NCc1ccc(O)cc1.O=C([O-])C(F)(F)F`, in data set [1], the result was Active. This compound gave a Ki in data set [2] of 56 nM. In data set [3], the Kb is 1 nM. The same compound gave a Stability in data set [4] of 12 months.

With `CN(C)c1ccc(/C=C/C=C/c2sc3ccccc3[n+]2CCCC(=O)NCCCCNC(=O)/N=C(/N)NCCC[C@@H](NC(=O)C(c2ccccc2)c2ccccc2)C(=O)NCc2ccc(O)cc2)cc1.O=C([O-])C(F)(F)F`, in [5], the degraded at 1.5 h stood at 0%. For the same compound, the degraded at 20 min in data set [6] came to 0%. This compound also came in with a Kd in data set [7] of 5 nM. For the same compound, the 50% inhibitory concentration (IC50) in data set [8], in data set [11] and in data set [12] was over 1000 nM each time. For the same compound, the Ki in [8] was over 400 nM; in data set [2], 26 nM; in [10] it was 26 nM; in data set [11] it was over 500 nM; in data set [12] it was over 500 nM. For the same compound, the outcome in data set [9] was Active. Further, the Kb in data set [3] came out at 0.7 nM. The compound further showed a Stability in [4] of 12 months.
